Assay results: PubChem BioAssay
Calls of active or inactive are those of the source.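 The calls were made as follows, unless noted: active = GFP response above 150% of the DMSO level; inconclusive = fewer than 70 events counted for a yeast strain; inactive = the rest.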

What was measured:
[1] = RPL19A-GFP modulators, yeast TOR pathway, confirmation, cell-based, S. cerevisiae, flow cytometry, cherry picks, mother/daughter gates (AID 2270;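 active = GFP response below 50% of the DMSO control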); details: S. cerevisiae RPL19A-GFP strain, 3 h, at 10 µM, stronger effect = lower value, 100 = same GFP as DMSO wells
[2] = LAP4-GFP expression modulators in yeast, confirmation, cell-based, cherry picks, flow cytometry, mother/daughter gates (AID 2271;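 active = GFP response above 150% of the DMSO control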;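 also: ratio of sample to DMSO plate mean so 100% equals DMSO level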); details: S. cerevisiae LAP4-GFP strain, 3 h, at 10 µM, stronger effect = higher value, 100 means same as DMSO control
Method in brief: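 System – GFP-fusion yeast strain · Amount – 0.2 OD600 cells · Buffer or medium – SC growth medium · Dosing – single test-compound dose, 10 µM final · Schedule – 3 h treatment at 30 °C with rotation · Detection – GFP by flow cytometry · Read-out – per-gate (all, mother, daughter) GFP response vs DMSO · Benchmarks – positive rapamycin (400 ng/mL), negative DMSO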

[3] = modulators of MEP2-GFP levels in yeast, confirmation, S. cerevisiae, flow cytometry GFP, cherry picks (AID 2272;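 active = GFP response above 150% of the DMSO control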;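 also: ratio of well signal to plate DMSO mean so 100% equals DMSO level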); details: S. cerevisiae MEP2-GFP strain, 3 h, at 10 µM, stronger effect = higher value
[4] = AGP1-GFP expression modulators, hit retest, confirmation, cell-based, flow cytometry, S. cerevisiae, cherry picks (AID 2273);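 also: median GFP channel fluorescence over the whole cell population gate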; details: S. cerevisiae AGP1-GFP strain, 3 h, at 10 µM
[5] = modulators of CIT2-GFP expression in yeast, confirmation, S. cerevisiae, GFP fusion, cherry picks, mother/daughter gates (AID 2274); details: S. cerevisiae CIT2-GFP strain, flow cytometry, 3 h, at 10 µM, stronger effect = higher value
[6] = measured here: daughter cell gate
[7] = measured here: mother cell gate
[8] = measured here: daughter cell gate response
[9] = measured here: mother cell gate response

Row | SMILES | GFP response vs DMSO [1] | GFP response vs DMSO [1, 6] [%] | GFP response vs DMSO [1, 7] [%] | GFP response relative to DMSO [2] | GFP response relative to DMSO [2, 8] [%] | GFP response relative to DMSO [2, 9] [%] | GFP response vs DMSO [3] | GFP response, % of DMSO [4] | GFP response, % of DMSO [5] | GFP response, % of DMSO [5, 6] [%] | GFP response, % of DMSO [5, 7] [%]
1 | Cc1cc(Br)c2c(c1)/C(=C/C(=O)c1cccs1)C(=O)N2 | 99.6% (inactive) | 99.1 | 99.2 | 115% (inactive) | 115 | 117 | 105% (inactive) | 107% (inactive) | 98.4% (inactive) | 93.7 | 95.7
2 | CCOc1ccccc1NC(=O)c1nc(S(=O)(=O)Cc2ccccc2)ncc1Cl | 97.8% (inactive) | 99.8 | 97.1 | 94.1% (inactive) | 96 | 95.4 | 103% (inactive) | 106% (inactive) | 98.6% (inactive) | 101 | 97.1
3 | NC(=O)c1ccccc1-c1nc(-c2ccccc2)no1 | 97.6% (inactive) | 96.1 | 96.7 | 101% (inactive) | 97.5 | 102 | 109% (inactive) | 102% (inactive) | 105% (inactive) | 101 | 104
4 | CN(C)CCCNc1cc(C(C)(C)C)nc2c(-c3ccc(Cl)cc3)cnn12 | 93.6% (inactive) | 89 | 94.2 | 116% (inactive) | 107 | 118 | 114% (inactive) | 107% (inactive) | 93.1% (inactive) | 94 | 92.6
5 | COc1ccc(C(=O)c2nccc3ccccc23)cc1 | 96.8% (inactive) | 86.1 | 91.3 | 106% (inactive) | 104 | 99.3 | 96.2% (inactive) | 100% (inactive) | 98.3% (inactive) | – | –
6 | O=C1CC(c2ccccc2)CN1S(=O)(=O)c1ccccc1 (centres undefined) | 98.4% (inactive) | 96.4 | 98.9 | 97.9% (inactive) | 99.2 | 97.2 | 105% (inactive) | 101% (inactive) | 103% (inactive) | 103 | 103
7 | CCCc1[nH]nc2c1C(c1ccc(OC(=O)N3CCOCC3)cc1)C(C#N)=C(N)O2 (centres undefined) | 98.2% (inactive) | 97.1 | 96.4 | 97.9% (inactive) | 94.4 | 94 | 100% (inactive) | 102% (inactive) | 101% (inactive) | – | –
8 | Cc1[nH][nH]c(=O)c1C(c1ccc(N(C)C)c(Br)c1)c1c(C)[nH][nH]c1=O | 99.3% (inactive) | 98 | 99.2 | 116% (inactive) | 115 | 114 | 104% (inactive) | 105% (inactive) | 96.4% (inactive) | 96.4 | 94.5
9 | O=C(O)CCc1ccc(-c2ccc(Br)cc2)o1 | 99.4% (inactive) | 92.2 | 97 | 137% (inactive) | 119 | 129 | 99% (inactive) | 86.6% (inactive) | 84.3% (inactive) | 81.2 | 82.1
10 | CCn1cc(/C=C/c2cc[n+](C)cc2)c2ccccc21 | 105% (inactive) | 101 | 107 | 117% (inactive) | 119 | 117 | 154% (inactive) | 108% (inactive) | – | – | –
11 | O=C(Nc1c(-c2ccccc2)nc2ccccn12)c1ccco1 | 100% (inactive) | 102 | 99.8 | 99.2% (inactive) | 94.4 | 96.1 | 98.3% (inactive) | 98.9% (inactive) | 103% (inactive) | – | 106
12 | NC(=O)C1CCN(C(=S)NCCc2ccccc2)CC1 | 97.3% (inactive) | 99.5 | 97.1 | 91.8% (inactive) | 91.3 | 93.4 | 99.3% (inactive) | 102% (inactive) | 101% (inactive) | 103 | 103
13 | CN(C)c1ccc(N=Cc2nc(-c3ccccc3)oc2OC(=O)c2cccc(Br)c2)cc1 | 96.2% (inactive) | 90.4 | 89.1 | 93.7% (inactive) | 84.2 | 93 | 94.4% (inactive) | 98.1% (inactive) | 92.2% (inactive) | – | –
14 | O=[N+]([O-])c1cc(/C=N/O)ccc1Oc1ccccc1Cl | 76.7% (inactive) | 75.3 | 70.2 | 146% (inactive) | 106 | 134 | 146% (inactive) | 135% (inactive) | 155% (active) | – | –
15 | CS(=O)(=O)N1N=C(c2ccc3nccnc3c2)CC1c1ccccc1 (centres undefined) | 99.8% (inactive) | 102 | 98.2 | 100% (inactive) | 102 | 99.5 | 101% (inactive) | 98.4% (inactive) | 103% (inactive) | 103 | 102
16 | C/C(=N\NC(=O)c1ccc(Br)cc1)c1ccccc1 | 98% (inactive) | 97.9 | 98 | 97.9% (inactive) | 99.2 | 98.3 | 102% (inactive) | 94.3% (inactive) | 99.7% (inactive) | 99.1 | 98.5
17 | Cc1nn(C(=O)c2ccco2)c(C)c1Sc1ccccc1 | 95.6% (inactive) | 97 | 94.4 | 97.7% (inactive) | 99 | 95.4 | 101% (inactive) | 97% (inactive) | 98.6% (inactive) | 99.3 | 98.2

Row | SMILES | GFP response vs DMSO [1] | GFP response vs DMSO [1, 6] [%] | GFP response vs DMSO [1, 7] [%] | GFP response relative to DMSO [2] | GFP response relative to DMSO [2, 8] [%] | GFP response relative to DMSO [2, 9] [%] | GFP response vs DMSO [3] | GFP response, % of DMSO [4] | GFP response, % of DMSO [5] | GFP response, % of DMSO [5, 6] [%] | GFP response, % of DMSO [5, 7] [%]
18 | CCCn1c(=N)c(C(=O)NC2CCCC2)cc2c(=O)n3cccc(C)c3nc21 | 100% (inactive) | 85.2 | 78 | 96.2% (inactive) | 100 | 99.3 | 104% (inactive) | 104% (inactive) | 104% (inactive) | – | –
19 | COc1ccccc1CNc1nc(S(=O)(=O)c2ccccc2)c(Cl)s1 | 97.3% (inactive) | 97.8 | 96.5 | 108% (inactive) | 104 | 109 | 95.2% (inactive) | 105% (inactive) | 97.2% (inactive) | 97.6 | 97.1
20 | COc1ccc(N2CCN(C(=O)c3ccccc3)CC2)c([N+](=O)[O-])c1 | 101% (inactive) | 98.8 | 103 | 106% (inactive) | 104 | 108 | 107% (inactive) | 102% (inactive) | 91.5% (inactive) | 93.8 | 96.8
21 | Cc1cc(OCC(=O)Nc2ccc(S(=O)(=O)N3CCN(C)CC3)cc2)ccc1Br | 98% (inactive) | 98.7 | 97.3 | 97.7% (inactive) | 99 | 97.4 | 101% (inactive) | 106% (inactive) | 101% (inactive) | 101 | 103
22 | Cc1cccn2c(=O)c(/C=C(\C#N)C(=O)NCc3ccco3)c(N3CCOCC3)nc12 | 100% (inactive) | 101 | 99.6 | 97% (inactive) | 97.5 | 96.2 | 99% (inactive) | 98% (inactive) | 100% (inactive) | 103 | 98.1
23 | Cc1nonc1C(=O)N/N=C/c1ccc([N+](=O)[O-])o1 | 100% (inactive) | 101 | 101 | 111% (inactive) | 109 | 113 | 105% (inactive) | 106% (inactive) | 105% (inactive) | 105 | 104
24 | O=c1oc2cc(Oc3c([N+](=O)[O-])cc(C(F)(F)F)cc3[N+](=O)[O-])ccc2c2c1CCCC2 | 95.4% (inactive) | 90.7 | 86.8 | 246% (active) | 153 | 249 | 105% (inactive) | 108% (inactive) | 100% (inactive) | 97.4 | 94.4
25 | CCn1c(=O)c(C(=O)NCCc2ccccc2)c(O)c2ccccc21 | 98.5% (inactive) | 99.8 | 98.8 | 95.3% (inactive) | 96 | 97.4 | 103% (inactive) | 108% (inactive) | 98.6% (inactive) | 99.3 | 98.2
26 | Cc1ccn2c(NC3CCCCC3)c(C(C)C)nc2c1 | 99.4% (inactive) | 99.4 | 99.2 | 101% (inactive) | 101 | 100 | 100% (inactive) | 100% (inactive) | 101% (inactive) | 103 | 101
27 | COC(=O)c1ccc(/C=N/OCC(=O)NCCc2ccc(OC)c(OC)c2)cc1 | 99% (inactive) | 99 | 98.7 | 97.4% (inactive) | 102 | 97.2 | 102% (inactive) | 102% (inactive) | 107% (inactive) | 106 | 107
28 | O=[N+]([O-])c1cc(C(F)(F)F)ccc1Sc1ccccn1 | 102% (inactive) | 101 | 101 | 97.4% (inactive) | 98.7 | 98.3 | 102% (inactive) | 99.2% (inactive) | 104% (inactive) | 103 | 103
29 | Cc1noc(/C=C/c2cccnc2)c1[N+](=O)[O-] | 105% (inactive) | 104 | 103 | 120% (inactive) | 117 | 124 | 104% (inactive) | 92.4% (inactive) | 92.6% (inactive) | 94.8 | 89.1
30 | O=C(/C=C/c1ccccc1[N+](=O)[O-])c1ccccc1Br | 92.9% (inactive) | 94.8 | 89.1 | 161% (active) | 139 | 180 | 101% (inactive) | 104% (inactive) | 90.9% (inactive) | 95.2 | 82.8
31 | O=C(Nc1nc(-c2ccccc2)cs1)c1cccc([N+](=O)[O-])c1 | 102% (inactive) | 100 | 94.5 | 101% (inactive) | 95.9 | 95.2 | 105% (inactive) | 108% (inactive) | 98.8% (inactive) | – | –
32 | Cc1cc(C)nc(/N=c2/ssnc2Cl)c1 | 88.7% (inactive) | 87.3 | 86.4 | 142% (inactive) | 131 | 143 | 107% (inactive) | 111% (inactive) | 124% (inactive) | 110 | 116
33 | O=C(Nc1ccc(F)cc1)c1cc2cc(Cl)ccc2[nH]1 | 97% (inactive) | 96.9 | 96.2 | 101% (inactive) | 97.6 | 94 | 100% (inactive) | 102% (inactive) | 99.7% (inactive) | – | 92.6
34 | CSc1ccc(/C=C/C(=O)c2c(O)cc(C)oc2=O)cc1 | 105% (inactive) | 106 | 103 | 131% (inactive) | 125 | 135 | 120% (inactive) | 96.3% (inactive) | – | – | –
